Some results are limits rather than exact numbers.

Common to all, as to format: functional
Experiment [1] relates to Cavia porcellus. As to the kind of experiment: In vivo reversal activity versus ~90% block by rocuronium in guinea pig. Put shortly: (§1)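 Male Dunkin-Hartley guinea pigs (600-900 g), anaesthetized ip with pentobarbitone 10 mg/kg plus urethane 1000 mg/kg, tracheotomized and ventilated. Continuous iv rocuronium infusion (~10 nmol kg-1 min-1) was raised to a steady 85-90% block. Increasing iv doses of agent were given cumulatively. ED50 = 50% recovery versus preblock twitch, by regression. Mean ± SEM of at least two experiments, or one.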

For experiment [2], the species on record is Mus musculus. Description: In vitro reversal activity versus ~90% block by rocuronium in isolated mouse hemidiaphragm, expressed as effective conc.
Experiment [3] relates to Cavia porcellus. Description: In vivo reversal activity versus ~90% block by rocuronium in guinea pig, expressed as % maximum reversal at 1018 umol/kg conc. Put shortly: as §1
The species entered for experiment [4] is Mus musculus. As to the kind of experiment: In vitro reversal activity versus ~90% block by rocuronium in isolated mouse hemidiaphragm, expressed as % of maximum reversal at a conc. of 360 uM.
Experiment [5] deals with Cavia porcellus. As to the kind of experiment: In vivo reversal activity versus ~90% block by rocuronium in guinea pig, expressed as % of maximum reversal at 1.7 umol/kg conc. Put shortly:
as §1

For experiment [6], the species on record is Mus musculus. Description: In vitro reversal activity versus ~90% block by rocuronium in isolated mouse hemidiaphragm, expressed as % of maximum reversal at 7.2 uM conc.
The species named for experiment [7] is Mus musculus. As to the kind of experiment: In vitro reversal activity versus ~90% block by rocuronium in isolated mouse hemidiaphragm, expressed as % of maximum reversal at 144 uM conc.
Experiment [8] has as its system Cavia porcellus. As to the kind of experiment: In vivo reversal activity versus ~90% block by rocuronium in guinea pig, expressed as % of maximum reversal at 47umol/kg conc. Put shortly: (§2)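 Male Dunkin-Hartley guinea pigs (600-900 g) anaesthetized ip with pentobarbitone 10 mg/kg plus urethane 1000 mg/kg, tracheotomized and artificially ventilated. Continuous iv rocuronium bromide infusion (~10 nmol kg-1 min-1) raised until steady-state twitch block of 85-90%. Increasing single iv doses of reversal agent given by a separate catheter. Max reversal is peak twitch recovery versus preblock height at highest dose tested; means ± SEM, n ≥ 2 or single experiment.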

The subject of experiment [9] is Cavia porcellus. Description: In vivo reversal activity versus ~90% block by rocuronium in guinea pig, expressed as % of maximum reversal at 33.1 umol/kg conc. A digest of the protocol:
as §2

For experiment [10], the species on record is Mus musculus. Description: In vitro reversal activity versus ~90% block by rocuronium in isolated mouse hemidiaphragm, expressed as % of maximum reversal at 10.8uM conc.
Experiment [11] has as its system Cavia porcellus. As to the kind of experiment: In vivo reversal activity versus ~90% block by rocuronium in guinea pig, expressed as % of maximum reversal at 11 umol/kg conc. Put shortly:
as §1

The species named for experiment [12] is Mus musculus. Description: In vitro reversal activity versus ~90% block by rocuronium in isolated mouse hemidiaphragm, expressed as % of maximum reversal at 252 uM conc.
The test system of experiment [13] is Cavia porcellus. As to the kind of experiment: In vivo reversal activity versus ~90% block by rocuronium in guinea pig, expressed as % of maximum reversal at 1.2 umol/kg conc. A digest of the protocol: as §1
The species entered for experiment [14] is Mus musculus. Description: In vitro reversal activity versus ~90% block by rocuronium in isolated mouse hemidiaphragm, expressed as % of maximum reversal at 3.6 uM conc.
The test system of experiment [15] is Cavia porcellus. Description: In vivo reversal activity versus ~90% block by rocuronium in guinea pig, expressed as % of maximum reversal at 2.1 umol/kg conc. A digest of the protocol:
as §2

For experiment [16], the species on record is Mus musculus. Description: In vitro reversal activity versus ~90% block by rocuronium in isolated mouse hemidiaphragm, expressed as % of maximum reversal at 16.2 uM conc.
The species entered for experiment [17] is Mus musculus. Description: In vitro reversal activity versus ~90% block by rocuronium in isolated mouse hemidiaphragm, expressed as % of maximum reversal at 2.9 uM conc.
The subject of experiment [18] is Cavia porcellus. Description: In vivo reversal activity versus ~90% block by rocuronium in guinea pig, expressed as % of maximum reversal at 1.6 umol/kg conc. Put shortly:
as §1

The test system of experiment [19] is Felis catus. As to the kind of experiment: Percent increase in contraction of nictitating membrane in anesthetized cat (dosed with standard combination of neostigmin (24.3 umol/kg) + atropine 15 umol/kg).
Experiment [20] concerns Felis catus. As to the kind of experiment: Percent of maximum change in BP in anesthetized cat (dosed with standard combination of neostigmin (24.3 umol/kg) + atropine 15 umol/kg).
Experiment [21] deals with Felis catus. Description: Percent of maximum change of HR in anesthetized cat (dosed with standard combination of neostigmin (24.3 umol/kg) + atropine 15 umol/kg).
Experiment [22] deals with Felis catus. As to the kind of experiment: Percent of maximum change of decrease in HR (bpm) by vagal stimulation in anesthetized cat (dosed with standard combination of neostigmin (24.3 umol/kg) + atropine 15 umol/kg).
The test system of experiment [23] is Cavia porcellus. As to the kind of experiment: In vivo reversal activity versus ~90% block by rocuronium in guinea pig, expressed as % of maximum reversal at 9.6 […] conc. A digest of the protocol: as §2

Consider `OCC1O[C@@H]2O[C@@H]3C(CO)O[C@H](O[C@@H]4C(CO)O[C@H](O[C@@H]5C(CO)O[C@H](O[C@@H]6C(CO)O[C@H](O[C@@H]7C(CO)O[C@H](O[C@H]1C(O)C2O)C(O)C7O)C(O)C6O)C(O)C5O)C(O)C4O)C(O)C3O` (stereo not given in full), for which the ED50 (usually the dose that gives a 50% effect, or the effect in half of the subjects) in the experiment on Cavia porcellus [1] came to 1580 µmol/kg. Moreover, in the experiment listed under Mus musculus [2], the EC50 – broadly, the concentration that produces a half-maximal response – was above 360 µM. The Max reversal in the experiment on Cavia porcellus [3] is given as 6.4%; in the experiment filed under Mus musculus [4], 9.7%.
For `O=S(=O)([O-])CSCC1O[C@@H]2O[C@@H]3C(CSCS(=O)(=O)[O-])O[C@H](O[C@@H]4C(CSCS(=O)(=O)[O-])O[C@H](O[C@@H]5C(CSCS(=O)(=O)[O-])O[C@H](O[C@@H]6C(CSCS(=O)(=O)[O-])O[C@H](O[C@@H]7C(CSCS(=O)(=O)[O-])O[C@H](O[C@@H]8C(CSCS(=O)(=O)[O-])O[C@H](O[C@@H]9C(CSCS(=O)(=O)[O-])O[C@H](O[C@H]1C(O)C2O)C(O)C9O)C(O)C8O)C(O)C7O)C(O)C6O)C(O)C5O)C(O)C4O)C(O)C3O.[Na+].[Na+].[Na+].[Na+].[Na+].[Na+].[Na+].[Na+]` (stereo not given in full), the Max reversal worked out at 106.5% in the experiment on Cavia porcellus [5] and 101.4% in the experiment listed under Mus musculus [6]. For the same molecule, the median effective dose (ED50) with Cavia porcellus [1] was 0.06 µmol/kg. In addition, the EC50 in the experiment listed under Mus musculus [2] was found to be 0.36 µM.
On to `OCC1O[C@@H]2O[C@@H]3C(CO)O[C@H](O[C@@H]4C(CO)O[C@H](O[C@@H]5C(CO)O[C@H](O[C@@H]6C(CO)O[C@H](O[C@@H]7C(CO)O[C@H](O[C@@H]8C(CO)O[C@H](O[C@@H]9C(CO)O[C@H](O[C@H]1C(O)C2O)C(O)C9O)C(O)C8O)C(O)C7O)C(O)C6O)C(O)C5O)C(O)C4O)C(O)C3O` (stereo not given in full), for which, in the experiment with Cavia porcellus [1], the ED50 turned out to be 4 µmol/kg. In addition, in the experiment listed under Mus musculus [2], the EC50 worked out at 34.6 µM. The figures for the Max reversal in the experiment filed under Mus musculus [7] and in the experiment with Cavia porcellus [8] were 94.1% and 104.7%, respectively.
For `NC(=O)CCCSCC1O[C@@H]2O[C@@H]3C(CSCCCC(N)=O)O[C@H](O[C@@H]4C(CSCCCC(N)=O)O[C@H](O[C@@H]5C(CSCCCC(N)=O)O[C@H](O[C@@H]6C(CSCCCC(N)=O)O[C@H](O[C@@H]7C(CSCCCC(N)=O)O[C@H](O[C@@H]8C(CSCCCC(N)=O)O[C@H](O[C@@H]9C(CSCCCC(N)=O)O[C@H](O[C@H]1C(O)C2O)C(O)C9O)C(O)C8O)C(O)C7O)C(O)C6O)C(O)C5O)C(O)C4O)C(O)C3O` (stereo not given in full), the median effective dose (ED50) with Cavia porcellus [1] was 0.58 µmol/kg. Moreover, the results for the Max reversal with Cavia porcellus [9] and in the experiment filed under Mus musculus [10] were 94.2% and 85.4%, respectively. In addition, the EC50 in the experiment listed under Mus musculus [2] was determined as 5 µM.
For `O=C([O-])c1ccccc1SCC1O[C@@H]2O[C@@H]3C(CO)O[C@H](O[C@@H]4C(CO)O[C@H](O[C@@H]5C(CO)O[C@H](O[C@@H]6C(CO)O[C@H](O[C@@H]7C(CO)O[C@H](O[C@@H]8C(CO)O[C@H](O[C@@H]9C(CO)O[C@H](O[C@H]1C(O)C2O)C(O)C9O)C(O)C8O)C(O)C7O)C(O)C6O)C(O)C5O)C(O)C4O)C(O)C3O.[Na+]` (stereo not given in full), the median effective dose (ED50) in the experiment on Cavia porcellus [1] amounted to 1.3 µmol/kg. Further, the EC50 in the experiment filed under Mus musculus [2] was 97.6 µM. Also, the values for the Max reversal in the experiment on Cavia porcellus [11] and in the experiment filed under Mus musculus [12] were 93% and 86.3%, respectively.
Take `OC1C(O)[C@@H]2O[C@H]3OC(CSCCCc4nn[n-]n4)[C@@H](O[C@H]4OC(CSCCCc5nn[n-]n5)[C@@H](O[C@H]5OC(CSCCCc6nn[n-]n6)[C@@H](O[C@H]6OC(CSCCCc7nn[n-]n7)[C@@H](O[C@H]7OC(CSCCCc8nn[n-]n8)[C@@H](O[C@H]8OC(CSCCCc9nn[n-]n9)[C@@H](O[C@H]9OC(CSCCCc%10nn[n-]n%10)[C@@H](O[C@H]1OC2CSCCCc1nn[n-]n1)C(O)C9O)C(O)C8O)C(O)C7O)C(O)C6O)C(O)C5O)C(O)C4O)C(O)C3O.[Na+].[Na+].[Na+].[Na+].[Na+].[Na+].[Na+].[Na+]` (stereo not given in full): the ED50 in the experiment with Cavia porcellus [1] is 0.22 µmol/kg. Further, in the experiment listed under Mus musculus [2], the concentration for a half-maximal effect (EC50) is 0.6 µM. Besides, the values for the Max reversal with Cavia porcellus [13] and in the experiment listed under Mus musculus [14] were 109% and 89.9%, respectively.
Take `O=C(O)CCOCCSCC1O[C@@H]2O[C@@H]3C(CSCCOCCO)O[C@H](O[C@@H]4C(CSCCOCCO)O[C@H](O[C@@H]5C(CSCCOCCO)O[C@H](O[C@@H]6C(CSCCOCCO)O[C@H](O[C@@H]7C(CSCCOCCO)O[C@H](O[C@@H]8C(CSCCOCCO)O[C@H](O[C@@H]9C(CSCCOCCO)O[C@H](O[C@H]1C(O)C2O)C(O)C9O)C(O)C8O)C(O)C7O)C(O)C6O)C(O)C5O)C(O)C4O)C(O)C3O` (stereo not given in full): the median effective dose (ED50) in the experiment with Cavia porcellus [1] amounted to 0.47 µmol/kg. The Max reversal in the experiment with Cavia porcellus [15] was 92.2%; in the experiment listed under Mus musculus [16] it was 66.1%. The EC50 in the experiment listed under Mus musculus [2] was found to be 9.1 µM.
Take `O=C([O-])Cc1ccc(SCC2O[C@@H]3O[C@@H]4C(CSc5ccc(CC(=O)[O-])cc5)O[C@H](O[C@@H]5C(CSc6ccc(CC(=O)[O-])cc6)O[C@H](O[C@@H]6C(CSc7ccc(CC(=O)[O-])cc7)O[C@H](O[C@@H]7C(CSc8ccc(CC(=O)[O-])cc8)O[C@H](O[C@@H]8C(CSc9ccc(CC(=O)[O-])cc9)O[C@H](O[C@@H]9C(CSc%10ccc(CC(=O)[O-])cc%10)O[C@H](O[C@@H]%10C(CSc%11ccc(CC(=O)[O-])cc%11)O[C@H](O[C@H]2C(O)C3O)C(O)C%10O)C(O)C9O)C(O)C8O)C(O)C7O)C(O)C6O)C(O)C5O)C(O)C4O)cc1.[Na+].[Na+].[Na+].[Na+].[Na+].[Na+].[Na+].[Na+]` (stereo not given in full): the Max reversal in the experiment listed under Mus musculus [17] turned out to be 98.9%; with Cavia porcellus [18] it was 103.8%. In addition, the ED50 in the experiment on Cavia porcellus [1] worked out at 0.14 µmol/kg. Also, the concentration giving a half-maximal response (EC50) in the experiment listed under Mus musculus [2] was determined as 1.4 µM.
For `CN(C)C(=O)Oc1cccc([N+](C)(C)C)c1.CN1[C@@H]2CC[C@H]1C[C@H](OC(=O)C(CO)c1ccccc1)C2.[Br-]` (stereo not given in full), the Increase in the experiment on Felis catus [19] was -7.2%. In addition, the BP in the experiment on Felis catus [20] was found to be 17.7 mmHg. For the same molecule, the HR in the experiment on Felis catus [21] is on record as -7.1 beats min-1. Also, the Decrease in the experiment on Felis catus [22] is given as -64.8%.
For `O=C([O-])CSCC1O[C@@H]2O[C@@H]3C(CSCC(=O)[O-])O[C@H](O[C@@H]4C(CSCC(=O)[O-])O[C@H](O[C@@H]5C(CSCC(=O)[O-])O[C@@H](O[C@@H]6C(CSCC(=O)[O-])O[C@H](O[C@@H]7C(CSCC(=O)[O-])O[C@H](O[C@@H]8C(CSCC(=O)[O-])O[C@H](O[C@H]1C(O)C2O)C(O)C8O)C(O)C7O)C(O)C6O)C(O)C5O)C(O)C4O)C(O)C3O.[Na+].[Na+].[Na+].[Na+].[Na+].[Na+].[Na+]` (stereo not given in full), in the experiment on Cavia porcellus [1], the median effective dose (ED50) came out at 0.93 µmol/kg. For the same molecule, in the experiment filed under Mus musculus [2], the EC50 was determined as 6.5 µM. Further, the values for the Max reversal with Cavia porcellus [23] and in the experiment filed under Mus musculus [16] were 89.6% and 97.3%, respectively.
